Lung fibro prol – antiproliferative effect on LL 47 fibroblasts – human, LL 47 cells, CellTiter-Glo luminescence, primary screen; AID 719, 2007; hit rate 1.1% among 85,000; LL 47 human lung fibroblast viability, ATP luminescence; active compounds read low; viability, % at 10 µM;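 active = viability at or below 50% in the single dose screen; inactive = viability above 50%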;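 also: compound exposure lasted 72 h before the ATP readout; 100% = median luminescence of untreated cell-only wells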
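test system = LL 47 human lung fibroblasts | amount = 1,150 fibroblasts seeded per well | medium = 15% FBS in IMEM | times = overnight cell rest, 72 h compound treatment at 37 °C | measured by = CellTiter-Glo luminescence measuring cellular ATP | read-out = viability percentage against median untreated-cell control | benchmarks = cell-only wells, no compound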
bCat KO growth – primary screen for growth suppressors in beta-catenin knockout HCT116 cells (colon tumor, human); AID 818, 2007; hit rate 1.5% among 140,000; HCT116 beta-catenin knockout viability, CellTiter-Glo, 60 h; active compounds read low; viability, % at 10 µM;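 active = viability at or under a set limit, the compound median less 4 SD, cut at about 6% in these data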;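 also: 0% = Hyamine 1622 control at 20 µM and 100% = untreated cell control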
H69AR growth 86K – proliferation blockers of H69AR lung cancer cells, primary screen, cell-based, human, 86K library; H69AR lung tumor viability, ATP luminescence, 72 h; active compounds read low; viability, % at 10 µM; hit rate 6% among 85,000; AID 598, 2007;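 active = viability at or below 40%; inactive = viability above 40%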;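 also: multidrug resistant small cell line overexpressing MRP-1 efflux transporter; 100% = mean luminescence of untreated control wells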
HUVEC inhibit – inhibitors of HUVEC proliferation, primary screen, cell-based, 384-well | CellTiter-Glo luminescence, 72 h; active compounds read low | viability, % at 10 µM (by protocol) | hit rate 1.1% among 86,000 | AID 648, 2007;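 active = viability at or below 30%; inactive = viability above 30%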;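 also: 100% = median luminescence of DMSO-only cell control wells on each plate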
PTEN del growth – growth suppression of PTEN-null HCT116, primary screen, cell-based, CellTiter-Glo; viability, % at 10 µM; hit rate 1.2% among 140,000; HCT116 PTEN-null viability, 60 h; active compounds read low; AID 827, 2007;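 active = viability at or below a set limit, 4 SD under the median of all tested compounds, cut at about 3.7% in these data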;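 also: PTEN knockout HCT116 line with beta catenin targeted HCT116 as companion control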
The depositor's hits bear a star; . = not tested or not shown. Only a selection was taken, and hits are over-represented in it overall.

SMILES	Lung fibro prol	bCat KO growth	H69AR growth 86K	HUVEC inhibit	PTEN del growth
O=C(CSc1nnc2n1CCCN2C(=S)Nc1ccc(Cl)cc1)c1ccccc1	66.5	62.8	26.1*	43.7	64.2
COc1ccc(-c2cc(C(F)(F)F)c3c(=O)n(-c4ccccc4)[nH]c3n2)cc1	104.0	95.0	58.1	71.6	89.2
CC1(C)Cc2ccccc2-c2nnc(-c3ccccn3)n21	102.3	95.1	98.4	86.5	101.4
CCN(CC)c1ccc2cc(C(=O)Nc3cccnc3N3CCOCC3)c(=O)oc2c1	63.7	.	21.1*	59.8	.
Cc1cc(Oc2nnnn2-c2ccccc2)ccc1Cl	99.1	88.8	94.0	96.5	87.1
CCn1nnc(-c2ccccc2NS(=O)(=O)c2ccc(S(=O)(=O)N(C)C3CCCCC3)cc2)n1	76.8	63.0	52.2	89.6	69.8
Cc1ccc(S(=O)(=O)NC(=O)c2cc(C)n(CCCn3ccnc3)c2C)cc1	96.6	96.7	95.3	98.6	101.2
N/C(CC(=O)Nc1ccc(F)cc1)=N\O	.	84.0	.	.	92.6
CCOc1cccc(/C=N/Nc2ccc(S(=O)(=O)N(CC)CC)cn2)c1O	.	3.8*	.	.	2.8*
O=C1c2[nH]nc(-c3ccccc3O)c2C(c2ccccc2)N1Cc1ccco1 (stereo not given)	91.0	81.1	.	91.1	76.1
COc1cc(NC(=O)Cn2nnc(-c3ccccc3N)n2)cc(OC)c1	96.6	96.6	29.5*	95.1	90.9
CCCn1nc(C(=O)N2CC(=O)Nc3ccccc32)c2ccccc2c1=O	62.5	30.6	25.2*	55.2	26.7
Cc1cccc(N2CCN(S(=O)(=O)c3ccc4c(c3)CCN4C(=O)CCC(=O)O)CC2C)c1 (stereo not given)	99.8	99.3	100.3	100.5	93.6
C=CCn1c(=O)/c(=C/c2ccc(Cl)cc2)s/c1=C(/C#N)c1nnc2n1CCCCC2	82.5	48.3	22.2*	67.7	45.5
Cn1c(SCC(=O)N2c3ccccc3Sc3ccccc32)nc2ccccc21	.	82.1	.	.	73.8
O=C(Cn1nnc(-c2cccc(C(F)(F)F)c2)n1)NC1CCCC1	101.5	96.3	95.2	99.0	92.0
N#CC12CCCCC1CC1CCCCC1(C#N)N2Cc1cccnc1 (stereo not given)	95.0	89.3	88.5	95.4	97.0
N#CC1=C(N)C(C#N)(C#N)[C@H](c2c(F)cccc2F)[C@H]2CC3(CC=C12)OCCO3	59.4	43.3	3.0*	47.8	37.0
CCCOc1cccc(C(=O)N(Cc2cccs2)C2CCS(=O)(=O)C2)c1 (stereo not given)	91.8	94.4	99.7	95.9	98.0
CCN(CC)S(=O)(=O)c1ccc(N/N=C/c2cc(OC)c(OC)cc2OC)nc1	.	91.3	.	.	107.6
Cc1nn(Cc2c(Cl)cccc2Cl)c(Cl)c1/C=C/C(=O)OCC(=O)NCC(F)(F)F	.	4.2*	.	.	4.0
COc1ccc2c(c1)OC1(C)CC2C(C(=O)c2ccccc2OC)C(=O)N1 (stereo not given)	97.1	90.6	32.6*	97.7	91.4
O=C(O/N=C\c1ccc(N2CCCCC2)c([N+](=O)[O-])c1)c1ccc(Cl)cc1Cl	.	94.6	.	.	91.0
CN(C(=O)COc1ccccc1C(=O)NCCOc1ccccc1)c1ccccc1	.	3.5*	.	.	3.5*
Cc1ccc(NC(=O)Nc2nnc(CSCCOc3ccc(Cl)cc3)s2)cc1	.	81.0	.	.	97.6
SMILES	Lung fibro prol	bCat KO growth	H69AR growth 86K	HUVEC inhibit	PTEN del growth
Cc1ccc(S(=O)(=O)c2c(C)nn(C(C)(C)C)c2OC(=O)c2ccco2)cc1	109.0	92.8	53.7	13.7*	120.9
COC(=O)c1c(NC(=O)c2ccccc2)sc2c1CC(C)(C)OC2	98.6	88.3	35.7*	96.7	89.9
CNc1sc(C(=O)c2ccc(F)cc2)c(N)c1-c1nc2ccccc2s1	57.2	75.5	5.7*	25.3*	76.9
CCN(CC)S(=O)(=O)c1ccc(NC(=O)CSc2ncnc3ccccc23)cc1	.	81.3	.	.	81.4
COCc1nnc(NC(=O)c2ccc(S(=O)(=O)N(C)C3CCCCC3)cc2)o1	96.9	72.3	24.7*	60.3	79.5
Cn1c(SCC(=O)Nc2ccc3c(c2)OCCO3)nnc1-c1ccccn1	104.5	101.8	87.6	97.0	102.6
O=C(/C=C/c1ccccc1)N1CCN(Cc2nc3ccccc3c(=O)[nH]2)CC1	88.6	84.3	59.4	88.5	90.9
Cc1ccc(-c2nnc(SCC(=O)Nc3ccccc3N3CCOCC3)o2)cc1	96.3	96.9	94.7	106.1	93.1
c1csc(COc2ccccc2CNC2CCCCC2)c1	.	57.5	.	.	60.7
Cc1ccc(S(=O)(=O)/C(C#N)=C/c2c(Oc3ccc(Cl)cc3)nc3c(C)cccn3c2=O)cc1	.	2.7*	.	.	2.0*
CN(C)CCCN1c2ccccc2Sc2ccccc21	90.1	64.1	57.0	90.1	54.3
NC(=S)N/N=C\c1ccc(-c2cccc(Cl)c2Cl)o1	67.9	54.7	44.9	21.9*	62.9
CCCc1sc(N/N=C/c2ccccn2)nc1-c1ccc(Br)cc1	29.3*	7.0	11.3*	5.2*	10.6
O=c1nccc(NCc2ccco2)[nH]1	107.3	90.1	102.8	106.7	93.7
COc1ccc(CNC2CC(=O)N(C)C2=O)cc1 (stereo not given)	98.2	82.7	95.6	98.8	93.3
O=C(Cc1cccs1)Nc1nnc(SCc2ccc(C(F)(F)F)cc2)s1	.	87.8	.	.	104.7
O=C(Nc1ccc(N2CCOCC2)c(Cl)c1)c1c(F)c(F)c(F)c(F)c1F	87.1	19.8	32.4*	89.8	26.2
O=C(CSc1nnnn1-c1cccc2c1CCCC2)N1CCCCC1	96.2	92.8	39.9*	86.7	80.7
O=C(NC1CCCCC1)N(Cc1cc2cc3c(cc2[nH]c1=O)OCCO3)C1CCCCC1	85.4	74.3	35.6*	85.1	77.0
CCN(CC)c1ccc(/C=N/NC(=O)Cc2cccs2)c(O)c1	.	5.2*	.	.	6.3
COc1ccc(C2C(C#N)=C(N)N(Nc3ccccc3)C3=C2C(=O)CC(C)(C)C3)cc1C (stereo not given)	.	66.0	.	.	58.9
C=CCSc1cc(C)nc2c(-c3ccc(Cl)cc3)c(C)nn12	97.2	89.3	36.1*	89.9	88.0
O=c1c2c(nc3c(-c4cccc(Br)c4)c[nH]n13)CCCC2	58.6	15.3	20.4*	45.2	7.8
COc1ccc(-c2nnc(Nc3nc4c(OC)cccc4s3)o2)c(OC)c1	50.2	3.7*	33.5*	20.4*	6.4
COc1ccc(N2C(=O)NC3CC2(C)Oc2ccc(Cl)cc23)cc1OC (stereo not given)	91.4	76.9	26.3*	95.8	71.8
O=C(Nc1cccc(NC(=O)c2ccc(-c3ccc(Br)cc3)o2)c1)c1ccco1	70.2	38.6	35.3*	53.9	36.3
CCCCCCc1cc2cc(C(=O)NC)c(=N)oc2cc1O	.	9.0	.	.	4.0
